Experimental data taken from ChEMBL document CHEMBL3392953, “Synthesis and biological evaluation of furanoallocolchicinoids” (J Med Chem, 2015).

Columns and labels:
ASPC1 [1] = test: Cytotoxicity against human AsPC1 cells after 72 hrs by MTT assay; type: functional, cell-based; conditions: ASPC1, 72 h
Summary of the method: (§1)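 Cells seeded at 3x10^5 cells/mL 24 h before assay (HEK293, AsPC-1 in DMEM; Jurkat, W1308 in RPMI-1640; 10% FCS, 2-ME). Tenfold dilutions from […] to 1 nM added; untreated cells as controls. 72 h incubation, MTT 250 µg/ml added for last 6 h, formazan dissolved in DMSO, OD read. IC50 from titration curves; inhibition index = 1 − OD(treated)/OD(control).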

Jurkat [2] = test: Cytotoxicity against human Jurkat cells after 72 hrs by MTT assay; type: functional, cell-based; summary of the method: as §1
[3] = Cytotoxicity against mouse W1308 cells after 72 hrs by MTT assay; type: functional, cell-based; conditions: W1308, 72 h; summary of the method: as §1
HEK293 [4] = test: Cytotoxicity against HEK293 cells after 72 hrs by MTT assay; type: functional, cell-based; conditions: Homo sapiens, HEK293, 72 h; summary of the method: as §1
[5] = Growth inhibition of mouse W1308 cells at 100 uM after 72 hrs by MTT assay; type: functional; conditions: W1308, 72 h, read-out: GI
Jurkat [6] = test: Growth inhibition of human Jurkat cells at 100 uM after 72 hrs by MTT assay; type: functional; conditions: read-out: GI
HEK293 [7] = test: Growth inhibition of HEK293 cells at 100 uM after 72 hrs by MTT assay; type: functional; conditions: Homo sapiens, HEK293, 72 h; read-out: GI
ASPC1 [8] = test: Growth inhibition of human AsPC1 cells at 100 uM after 72 hrs by MTT assay; type: functional; conditions: ASPC1, 72 h, read-out: GI

Compound	IC50 (ASPC1 [1])	IC50 (Jurkat [2])	IC50 [3]	IC50 (HEK293 [4])	inhibition of growth at 100 µM [5]	inhibition of growth at 100 µM (Jurkat [6])	inhibition of growth at 100 µM (HEK293 [7])	inhibition of growth at 100 µM (ASPC1 [8])
COc1cc2c(c(OC)c1OC)-c1cc3cc(-c4ccccn4)oc3cc1[C@@H](NC(C)=O)CC2	20 µM	20 µM	10 µM	20 µM				
COc1cc2c(c(OC)c1OC)-c1cc3cc(COC(C)=O)oc3cc1[C@@H](NC(C)=O)CC2	2 µM	1 µM	1 µM	1 µM	50%	50%	50%	50%
COc1cc2c(c(OC)c1OC)-c1cc3cc(C4(O)CCCC4)oc3cc1[C@@H](NC(C)=O)CC2	20 µM	4 µM	8 µM	4 µM	50%	50%	50%	50%
